Experimental data collected from several papers.
Lines come from different studies, so protocols differ.
CHRM1: Muscarinic acetylcholine receptor M1 (CHRM1, Homo sapiens, UniProt P11229)
MDM2: E3 ubiquitin-protein ligase Mdm2 (MDM2, Homo sapiens, UniProt Q00987)

| SMILES | target | test | conditions | endpoint | value |
| --- | --- | --- | --- | --- | --- |
| N[C@@H](CCP(=O)(O)O)C(=O)O | Metabotropic glutamate receptor 8 (Grm8, Rattus norvegicus, UniProt P70579) | calcium signal, agonist |  | EC50 | 0.0589 µM |
| N#CC(CCN1CCC(N)CC1)(c1ccccc1)c1ccccc1 | Potassium voltage-gated channel subfamily A member 3 (Kcna3, Mus musculus, UniProt P16390) | ion current, inhibitor, patch clamp |  | IC50 | > 100 µM |
| N[C@@H](C[C@]1(C(=O)O)C[C@H]2OC[C@@H](O)[C@@H](O)[C@H]2O1)C(=O)O | Glutamate receptor ionotropic, kainate 3 (Rattus norvegicus, UniProt P42264, T520A) | ligand displacement, radioligand |  | Ki | 1.4 µM |
| COc1cc(C(=O)N2CC[C@@H](O)[C@@H](N)C2)cc2nc(-c3cc4ccccc4n3CC3CC3)n(C)c12 | CHRM1 | calcium signal, antagonist, fluorescence |  | IC50 | 12.6 µM |
| CC(=O)N[C@H](C(=O)N[C@@H](CC(=O)O)C(=O)N[C@@H](CC(=O)O)C(=O)N[C@@H](Cc1ccccc1)C(=O)N[C@@H](CC(=O)O)C(=O)N[C@@H](CCCNC(=N)N)C(=O)N[C@H](C(=O)N[C@@H](Cc1c[nH]c2ccccc12)C(=O)N[C@@H](CCC(N)=O)C(=O)NCC(=O)N[C@@H](CC(C)C)C(=O)N[C@H](C(=O)NCC(=O)N[C@@H](CC(C)C)C(N)=O)C(C)C)C(C)C)C(C)C | MDM2 | ligand displacement, FP |  | Kd | 41 µM |
| COc1ccc(CCNC[C@H](O)c2ccc(O)cc2)cc1OC | Beta-3 adrenergic receptor (ADRB3, Homo sapiens, UniProt P13945) | cell-free assay |  | Ki | 2.1 µM |
| c1cc(N2CCNCC2)c2cc[nH]c2c1 | CHRM1 | ligand displacement, radioligand | cell membranes | Ki | > 31.6 µM |
| CC(C)C[C@H](NC(=O)[C@H](Cc1ccccc1)NC(=O)c1cnccn1)B(O)O | Chymase (CMA1, Homo sapiens, UniProt P23946) | enzyme activity, inhibitor |  | IC50 | 4.7 µM |
| C[N+]1(C)CCC(OC(=O)C(c2ccccc2)c2ccccc2)CC1 | CHRM1 | ligand displacement, radioligand |  | IC50 | 0.00467 µM |
| CSCC[C@H](NC(=O)[C@@H](NC(=O)[C@@H](N)Cc1ccc(O)cc1)C(C)C)C(=O)NCC(=O)N[C@@H](Cc1c[nH]cn1)C(=O)O | Melanocortin receptor 3 (Mus musculus, UniProt P33033) | reporter gene, agonist |  | EC50 | > 100 µM |
| COc1cc([C@@H]2c3cc4c(cc3[C@@H](O[C@@H]3O[C@@H]5CO[C@@H](C)O[C@H]5[C@H](O)[C@H]3O)[C@H]3COC(=O)[C@H]23)OCO4)cc(OC)c1O | Organic cation/carnitine transporter 2 (SLC22A5, Homo sapiens, UniProt O76082) | transporter uptake, inhibitor, radiometric |  | IC50 | 55 µM |
| O=C(O)c1ccccc1-c1c2cc(Br)c(=O)cc-2oc2[c]([Hg+])c(O)c(Br)cc12 | Papain (Carica papaya, UniProt P00784) | binding, ITC |  | Kd | ~39000 µM |
| CC(=O)N[C@@H](CC(C)C)C(=O)N[C@H](C(=O)N[C@@H](Cc1ccccc1)C(=O)N[C@@]1(C)CCCC=CCCC[C@@](C)(C(=O)N[C@@H](CCC(N)=O)C(=O)N[C@@H](CC(C)C)C(=O)N[C@H](C(=O)N[C@@H](CO)C(N)=O)[C@@H](C)O)NC(=O)[C@H](Cc2c[nH]c3ccccc23)NC(=O)[C@H](Cc2ccc(O)cc2)NC(=O)[C@H](CCC(=O)O)NC1=O)[C@@H](C)O | MDM2 | ligand displacement, FP |  | IC50 | 0.049 µM |
| CC(C)[C@H](N)C(=O)N1CCC[C@H]1B(O)O | Lysosomal Pro-X carboxypeptidase (PRCP, Homo sapiens, UniProt P42785) | enzyme activity, inhibitor |  | IC50 | 50.3 µM |
| CC[C@H](C)[C@H](NC(=O)[C@H](CCCNC(=N)N)NC(=O)[C@H](CCCCN)NC(=O)[C@@H]1CCCN1C(=O)[C@@H](N)CC(C)C)C(=O)N[C@@H](C)C(=O)O | N-terminal Xaa-Pro-Lys N-methyltransferase 1 (Homo sapiens, UniProt Q9BV86) | binding, ITC | pH 7.5 | Kd | 48 µM |
| CC(C)[C@@H]1NC(=O)[C@H](CO)NC(=O)[C@H](CO)NC(=O)[C@H](CO)N(C)C(=O)[C@H](CC(=O)O)NC(=O)[C@H](CO)NC(=O)[C@H](Cc2ccccc2)NC(=O)CSC[C@@H](C(=O)NCC(N)=O)NC(=O)[C@H](CC(N)=O)NC(=O)[C@H](CCCNC(=N)N)NC(=O)[C@H](C)NC(=O)[C@H](Cc2ccc(-c3ccccc3)cc2)NC(=O)[C@H](CC(N)=O)NC(=O)[C@@H]2CCCN2C1=O | MDM2 | ligand displacement, TR-FRET |  | Ki | > 8.06 µM |
